Apaf1 activ: activates human Apaf-1 apoptosome. O14727. Apaf-1 apoptosome caspase-3 activation, DEVD-Rh110 fluorescence; stronger effect = lower value. activity change, negative = activation, % at 20 µM. 330,000 tested, 0.31% active;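 active means activity change at or below -40% at 20 µM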
Target sequence (O14727 whole entry, looked up): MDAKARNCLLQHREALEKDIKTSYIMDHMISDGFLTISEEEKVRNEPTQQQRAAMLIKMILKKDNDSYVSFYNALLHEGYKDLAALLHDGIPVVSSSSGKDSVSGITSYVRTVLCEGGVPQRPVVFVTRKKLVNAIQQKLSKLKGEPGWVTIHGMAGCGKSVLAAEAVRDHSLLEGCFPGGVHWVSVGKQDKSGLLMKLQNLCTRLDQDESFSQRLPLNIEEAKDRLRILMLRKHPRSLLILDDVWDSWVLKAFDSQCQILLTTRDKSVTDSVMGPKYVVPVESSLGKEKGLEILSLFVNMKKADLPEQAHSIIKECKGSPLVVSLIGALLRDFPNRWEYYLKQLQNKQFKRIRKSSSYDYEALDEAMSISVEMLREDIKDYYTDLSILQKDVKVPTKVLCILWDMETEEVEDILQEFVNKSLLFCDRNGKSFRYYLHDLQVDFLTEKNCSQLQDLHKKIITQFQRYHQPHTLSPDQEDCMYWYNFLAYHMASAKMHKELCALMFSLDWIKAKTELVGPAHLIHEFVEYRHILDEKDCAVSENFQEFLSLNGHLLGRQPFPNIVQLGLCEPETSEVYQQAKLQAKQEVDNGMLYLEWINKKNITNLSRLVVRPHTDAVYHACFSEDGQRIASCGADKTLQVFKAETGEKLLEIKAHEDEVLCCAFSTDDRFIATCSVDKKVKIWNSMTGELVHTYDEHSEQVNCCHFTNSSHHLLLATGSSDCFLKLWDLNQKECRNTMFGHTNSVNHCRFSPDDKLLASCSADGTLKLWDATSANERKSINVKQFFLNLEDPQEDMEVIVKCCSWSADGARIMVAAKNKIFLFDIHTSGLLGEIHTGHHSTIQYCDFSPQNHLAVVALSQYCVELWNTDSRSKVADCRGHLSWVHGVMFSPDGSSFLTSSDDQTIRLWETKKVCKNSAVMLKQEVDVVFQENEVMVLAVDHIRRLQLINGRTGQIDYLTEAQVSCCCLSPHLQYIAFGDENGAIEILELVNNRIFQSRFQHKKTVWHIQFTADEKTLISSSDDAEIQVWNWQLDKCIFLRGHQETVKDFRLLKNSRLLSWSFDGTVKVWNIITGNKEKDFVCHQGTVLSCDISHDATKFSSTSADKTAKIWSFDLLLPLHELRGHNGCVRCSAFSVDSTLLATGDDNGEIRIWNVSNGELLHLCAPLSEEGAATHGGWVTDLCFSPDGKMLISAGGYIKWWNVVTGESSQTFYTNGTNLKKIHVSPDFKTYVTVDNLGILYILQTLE
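Material: biochemical Apaf-1 apoptosome reconstitution; Medium: 20 mM HEPES buffer, pH 7.5, containing CHAPS and BSA; Reagent: dATP, cytochrome c, and (Z-DEVD)2-Rh110 caspase-3 substrate; Times: 30 min preincubation, 50 min reaction, room temperature; Signal: Rh110 fluorescence, excitation 480 nm, emission 540 nm; Measure: Caspase-3 activity via Apaf-1.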
Rh110 act interf: counter-screen for Apaf-1 activators: fluorescence interference. shares compounds with Apaf1 activ. Rh110 fluorescence interference, quenched caspase reaction, Ex480/Em540. fluorescence interference (activity change), % at 20 µM, hits read low. 980 tested, under 10 active. AID 504616;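 active means mean activity change at or below -40% when tested at 20 µM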
Apaf-1 act conf: confirmation of human Apaf-1 activators; reconstituted apoptosome caspase-3 activity, DEVD-Rh110 fluorescence; stronger effect = lower value; AID 504617; activity change, negative = activation, % at 20 µM; shares compounds with Apaf1 activ; 980 tested, 5% active;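 active means mean activity change at or below -40%, meaning activation of 40% or more, at 20 µM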
Fluor interf act: counter-screen for Apaf-1 activators: fluorescence interference, dose response | shares compounds with Apaf1 activ | fluorescence interference counterscreen, Apaf-1 activator assay | EC50, µM | 55 tested, under 10 active | AID 588592; call rule not given here
* hit, by the source's call. Not all results are given here.

SMILES	Apaf1 activ	others
COc1ccc(/C=C2/Sc3ccc(C(=O)NCCN4CCCCCC4)cc3NC2=O)cc1	49
Oc1c(Br)cc(Br)cc1C=Nc1cccnc1	79
COc1ccc(/C=N/NC(=O)c2ccc(CSc3nncn3C)cc2)cc1OC	-192*	Rh110 act interf=3;Apaf-1 act conf=-1
C#CCOCCOCCOCCNc1nc(N2CCN(C(=O)[C@H](CCCCN)n3cc([C@@H](N)[C@H](C)CC)nn3)CC2)nc(N2CCN(C(=O)[C@H](CCCCN)n3cc([C@@H](N)CC(N)=O)nn3)CC2)n1	44
CCC(C)(C)c1ccc(OCCCC[n+]2ccc(C)cc2)c(C(C)(C)CC)c1	48
COC(=O)CCC(=O)OC1(C)C(=O)C=C2C=C(C3CC3)N(C3CCCC3)C=C2C1=O (stereo unspecified)	67
CC1=CC(=C(C#N)c2nc3ccccc3s2)C=C(C)N1c1ccc(F)cc1	45
CCN1CCN(c2ccc(S(=O)(=O)N3CCCCC3)cc2NC(=O)/C=C/c2cc(OC)ccc2OC)CC1	46
C#CCOCCOCCOCCNc1nc(N2CCN(C(=O)CCCCCCCCCCNC(=O)[C@H]([C@@H](C)CC)n3cc(CCCCN=C(N)N)nn3)CC2)nc(N2CCN(C(=O)CCCCCCCCCCNC(=O)[C@@H]([C@H](C)O)n3cc(C)nn3)CC2)n1	45
O=C(O)c1ccc(NC2=C(N3CCOCC3)C(=O)c3ccccc3C2=O)cc1	68
CCC/C(=C1/c2ccccc2C(=O)N1c1ccccc1)c1cnc(OC)nc1	41
COc1cc(OC)c2c(-c3ccccc3)cc(=O)oc2c1C(CCN1CCOCC1)c1ccc(N(C)C)cc1 (stereo unspecified)	52
Cc1ccc(-c2nn3c(C)nnc3c3ccccc23)cc1S(=O)(=O)NCc1ccccc1	48
CC(=O)N(C)c1ccc(N=Cc2cc3c(cc2[N+](=O)[O-])OCO3)cc1	65
Cc1cc(C)c2nc(N(CCN(C)C)C(=O)c3ccc(S(=O)(=O)N(C)CC4CCCO4)cc3)sc2c1 (stereo unspecified)	49
O=C1NC2=C(CCc3ccccc32)C(c2ccc(Br)cc2)N1 (stereo unspecified)	69
CC1=NN(c2ccc(S(=O)(=O)O)cc2C)C(=O)C1	51
O=C1NC2=C(CCc3ccccc32)C(c2ccccc2)N1 (stereo unspecified)	91
CC(=O)NC1N=C(C)N(c2ccccc2)C1=O (stereo unspecified)	70
O=C(NCCCCCCNC(=O)OC1CCS(=O)(=O)C1)OC1CCS(=O)(=O)C1 (stereo unspecified)	-48*	Rh110 act interf=8;Apaf-1 act conf=4
CCCCCCOC(=O)C[N+](C)(C)CCOC1CC2CCC1(C)C2(C)C (stereo unspecified)	52
Cc1ccc(F)cc1NC(=S)NCCc1ccccc1	-523*	Rh110 act interf=-5;Apaf-1 act conf=19
CCCCC(CC)COC(=O)C(C#N)=C(c1ccccc1)c1ccccc1 (stereo unspecified)	-232*	Rh110 act interf=1;Apaf-1 act conf=3
Cc1cc2cc(CNC(=O)c3ccc(S(=O)(=O)N4CCCCC4)cc3)ccc2n1C	53
O=C(NCc1ccc2c(c1)OCO2)Nc1cccc(Cl)c1	-45*	Rh110 act interf=-4;Apaf-1 act conf=10
SMILES	Apaf1 activ	others
CC[n+]1c(/C=C/N(C)c2ccccc2)n(-c2ccccc2)c2ccc(-c3nc4ccccc4s3)cc21	82
Cc1ccc(-c2noc(CCC(=O)N3CCN(c4cccc(C(F)(F)F)c4)CC3)n2)cc1	42
COc1ccc2cc1Oc1ccc(cc1)CC1c3c(cc(OC)c4c3Oc3cc5c(cc3O4)CCNC5C2)CCN1C (stereo unspecified)	41
Cn1c(SCC(=O)NNC(=O)c2ccccc2)nnc1C(F)(F)F	-97*	Rh110 act interf=-2;Apaf-1 act conf=8
CCOC12NC(=O)CC(=O)N1C(c1ccccc1)=CS2 (stereo unspecified)	-294*	Rh110 act interf=-2;Apaf-1 act conf=13
CCC(C)[C@H]1CN=C(N)N1CCc1cc(C(F)(F)F)cc(C(F)(F)F)c1 (stereo partly specified)	57
CC1(C)S[C@@H]2[C@H](NC(=O)[C@H](N)c3ccccc3)C(=O)N2[C@H]1C(=O)O	-2
COc1ccccc1C(CNC(=O)CNC(=O)c1ccccc1Cl)N1CCCC1 (stereo unspecified)	61
Cc1cc(C)n(CCNC(=O)C2CCC(=O)N(CCc3cccc(F)c3)C2)n1 (stereo unspecified)	-456*	Rh110 act interf=14;Apaf-1 act conf=16
Cc1cccc(NC(=S)Nc2cccc3ccccc23)c1	93
O=C(/C=C/c1ccc(O)cc1)c1ccc(NC2=C(N3CCCCC3)C(=O)c3ccccc3C2=O)cc1	76
Cc1cc(C)c(S(=O)(=O)/N=C2\C=C(Nc3ccc(C(=O)O)cc3)C(=O)c3ccccc32)c(C)c1	89
O=C(NC(Cc1ccccc1)C(=O)NCc1ccccn1)c1ccco1 (stereo unspecified)	-187*	Rh110 act interf=0;Apaf-1 act conf=6
COc1cc(C)c(NC(=O)COc2ccc3c(c2)CCC3)cc1OC	-284*	Rh110 act interf=15;Apaf-1 act conf=14
COc1cccc2c1[C@@H]1CN(CCCCn3c(=O)[nH]c4c(sc5ncc(-c6ccccc6)nc54)c3=O)C[C@@H]1CO2	48
Cc1ccc(-c2nn3c(-c4ccco4)nnc3c3ccccc23)cc1S(=O)(=O)NCC1CCCO1 (stereo unspecified)	66
O=C1C(NS(=O)(=O)c2ccc(Cl)cc2)=C(N2CCCCC2)C(=O)c2ccccc21	72
Fc1ccc(N2CCN(c3nc(CN4CCOCC4)nc4scc(-c5ccccc5)c34)CC2)cc1	41
Cc1ccc(CNC(=O)CN(C)S(=O)(=O)c2cnc[nH]2)cc1	-237*	Rh110 act interf=1;Apaf-1 act conf=10
Cc1ccccc1-c1cc2c(nn1)-c1ccccc1C2=O	97
COc1cc(CCc2ccccc2)c(C(=O)O)c(O)c1C/C=C(/C)CCC=C(C)C	43
Nc1ccc(Oc2ncccn2)cc1	44
CCOc1cc(C2C(C(C)=O)=C(O)C(=O)N2CCc2c[nH]c3ccccc23)ccc1O (stereo unspecified)	49
CCc1ccc(S(=O)(=O)/N=C2\C=C(Nc3ccc(O)cc3)C(=O)c3ccccc32)cc1	95
C=C(C)C(=O)Nc1ccc(OC(F)(F)C(F)F)c(NC(=O)C(=C)C)c1	-85*	Rh110 act interf=4;Apaf-1 act conf=-21
SMILES	Apaf1 activ	others
COc1ccc(OCc2nnc(SCC(=O)NC3CC3)n2C)cc1	-96*	Rh110 act interf=-3;Apaf-1 act conf=8
Cc1ccc(C(=O)c2c(C)oc3c2C(=O)C(=O)c2ccccc2-3)cc1	88
O=C1C(=O)c2c(C(=O)c3ccccc3)coc2-c2ccccc21	55
COc1ccc(-c2cc(=O)n(-c3ccc([N+](=O)[O-])cc3)[nH]2)cc1	65
CC1=NN(c2ccccc2)C(=O)/C1=C/c1cccs1	90
CC1CCN(C(=O)CSc2nnc(Cn3c(=O)sc4ccccc43)n2C)CC1	43
C=C(C)C(=O)Nc1cccc(C2=NOC3(C2)C[C@H](C(N)=O)N(C(=O)COc2ccc(Cl)cc2)C3)c1 (stereo partly specified)	-344*	Rh110 act interf=0;Apaf-1 act conf=-127*;Fluor interf act=>100
